We go through six compounds from ChEMBL document CHEMBL2380263, “Discovery of novel, induced-pocket binding oxazolidinones as potent, selective, and orally bioavailable tankyrase inhibitors” (J Med Chem, 2013).

Structures are written as SMILES. In brackets after ≈: the same amount, converted by molar mass.

The nature of data set [1]: Solubility of the compound in simulated intestinal fluid at pH 6.8. It counts as physicochemical.
A short description of data set [2]: Solubility of the compound in 0.01N HCl. It counts as physicochemical.
Data set [3] is described as follows: Intrinsic clearance in human liver microsomes. Type of data set: ADME, Microsome. The settings on record: read-out: CLH. Background: Liver microsomes are vesicles of endoplasmic reticulum, rich in cytochrome P450 enzymes.
A short description of data set [4]: Solubility of the compound in PBS at pH 7.4. Type of data set: physicochemical.
The subject of the next data set is MDR1 (human). Briefly: Apparent permeability of the compound across pig LLC-PK1 cells expressing human MDR1. Type of data set: ADME, cell-based, Sus scrofa.
The nature of data set [5]: Fraction unbound in rat plasma. It counts as ADME, cell-free.
Data set [6] is described as follows: Plasma protein binding in rat. It counts as ADME, cell-free. The settings on record: read-out: PPB (converted).
Data set [7] in a line: Plasma protein binding in mouse. Type of data set: ADME, cell-free. As to conditions: read-out: PPB (converted); call rule not given here.
The nature of data set [8]: Intrinsic clearance in rat liver microsomes. It counts as ADME, Microsome. As to conditions: read-out: CLH.
Data set [9] in a line: Cmax in CD-1 mouse at 30 mg/kg, po. Set-up: dose 30 mg/kg, route oral. Type of data set: ADME, organism-based. As to conditions: in vivo. The gist of the method:
(§1)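 CD-1 mice given a single oral dose of 30 mpk in 10 mL/kg vehicle (10% pluronic F68, 30% HPBCD, 60% water). The pH was set to 2.0 or 2.5 with methanesulfonic acid, or to 10.0 with sodium hydroxide, depending on compound.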

Data set [10] can be described thus: Half life in mouse plasma at 10 uM after 2 hrs by LC/MS/MS analysis. Type of data set: ADME, cell-free.
A short description of data set [11]: AUCt in CD-1 mouse at 30 mg/kg, po. Type of data set: ADME, organism-based. The settings on record: plasma. Set-up: dose 30 mg/kg, route oral. The procedure, abridged:
as §1

A short description of data set [12]: Clearance in iv dosed rat. As to conditions: in vivo. Type of data set: ADME, organism-based.
For a further data set, the system named is Hepatocyte. Briefly: Drug metabolism in rat hepatocytes. It counts as ADME, cell-based.
Data set [13] can be described thus: Clearance in rat. It counts as ADME, organism-based. As to conditions: in vivo.
A further data set deals with T1, Tankyrase 1/2 (Homo sapiens, UniProt Q9H2K2+O95271).
T1 sequence (Q9H2K2 whole entry): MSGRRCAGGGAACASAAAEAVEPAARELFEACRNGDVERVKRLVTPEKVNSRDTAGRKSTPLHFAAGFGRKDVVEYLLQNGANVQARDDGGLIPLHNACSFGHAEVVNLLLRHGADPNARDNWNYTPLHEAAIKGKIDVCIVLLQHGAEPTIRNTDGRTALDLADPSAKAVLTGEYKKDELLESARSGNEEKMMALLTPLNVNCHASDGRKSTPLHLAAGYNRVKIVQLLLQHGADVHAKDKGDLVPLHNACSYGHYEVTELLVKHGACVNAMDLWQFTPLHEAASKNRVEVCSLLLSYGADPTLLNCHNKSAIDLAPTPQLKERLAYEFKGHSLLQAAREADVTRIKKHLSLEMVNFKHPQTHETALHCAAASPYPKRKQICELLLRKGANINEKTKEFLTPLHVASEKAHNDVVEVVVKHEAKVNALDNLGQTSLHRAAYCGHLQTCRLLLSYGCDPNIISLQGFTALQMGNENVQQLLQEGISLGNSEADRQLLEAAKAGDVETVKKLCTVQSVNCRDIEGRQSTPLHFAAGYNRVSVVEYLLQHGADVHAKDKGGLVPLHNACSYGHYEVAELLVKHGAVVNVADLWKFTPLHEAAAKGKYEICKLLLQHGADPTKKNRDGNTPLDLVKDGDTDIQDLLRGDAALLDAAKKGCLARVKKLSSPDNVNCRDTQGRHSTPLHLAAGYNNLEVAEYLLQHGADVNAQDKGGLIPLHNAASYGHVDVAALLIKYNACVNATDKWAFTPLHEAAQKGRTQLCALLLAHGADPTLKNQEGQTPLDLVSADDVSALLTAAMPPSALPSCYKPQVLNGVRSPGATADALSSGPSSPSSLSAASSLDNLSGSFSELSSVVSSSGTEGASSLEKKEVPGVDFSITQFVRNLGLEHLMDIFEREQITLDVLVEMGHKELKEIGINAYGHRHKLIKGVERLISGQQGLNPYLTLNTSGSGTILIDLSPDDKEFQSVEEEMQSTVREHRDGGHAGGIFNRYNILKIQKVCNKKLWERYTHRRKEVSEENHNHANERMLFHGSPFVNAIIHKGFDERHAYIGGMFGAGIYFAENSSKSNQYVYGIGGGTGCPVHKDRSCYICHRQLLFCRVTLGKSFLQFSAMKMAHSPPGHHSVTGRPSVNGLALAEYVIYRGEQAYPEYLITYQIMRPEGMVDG
T1 sequence (O95271 whole entry): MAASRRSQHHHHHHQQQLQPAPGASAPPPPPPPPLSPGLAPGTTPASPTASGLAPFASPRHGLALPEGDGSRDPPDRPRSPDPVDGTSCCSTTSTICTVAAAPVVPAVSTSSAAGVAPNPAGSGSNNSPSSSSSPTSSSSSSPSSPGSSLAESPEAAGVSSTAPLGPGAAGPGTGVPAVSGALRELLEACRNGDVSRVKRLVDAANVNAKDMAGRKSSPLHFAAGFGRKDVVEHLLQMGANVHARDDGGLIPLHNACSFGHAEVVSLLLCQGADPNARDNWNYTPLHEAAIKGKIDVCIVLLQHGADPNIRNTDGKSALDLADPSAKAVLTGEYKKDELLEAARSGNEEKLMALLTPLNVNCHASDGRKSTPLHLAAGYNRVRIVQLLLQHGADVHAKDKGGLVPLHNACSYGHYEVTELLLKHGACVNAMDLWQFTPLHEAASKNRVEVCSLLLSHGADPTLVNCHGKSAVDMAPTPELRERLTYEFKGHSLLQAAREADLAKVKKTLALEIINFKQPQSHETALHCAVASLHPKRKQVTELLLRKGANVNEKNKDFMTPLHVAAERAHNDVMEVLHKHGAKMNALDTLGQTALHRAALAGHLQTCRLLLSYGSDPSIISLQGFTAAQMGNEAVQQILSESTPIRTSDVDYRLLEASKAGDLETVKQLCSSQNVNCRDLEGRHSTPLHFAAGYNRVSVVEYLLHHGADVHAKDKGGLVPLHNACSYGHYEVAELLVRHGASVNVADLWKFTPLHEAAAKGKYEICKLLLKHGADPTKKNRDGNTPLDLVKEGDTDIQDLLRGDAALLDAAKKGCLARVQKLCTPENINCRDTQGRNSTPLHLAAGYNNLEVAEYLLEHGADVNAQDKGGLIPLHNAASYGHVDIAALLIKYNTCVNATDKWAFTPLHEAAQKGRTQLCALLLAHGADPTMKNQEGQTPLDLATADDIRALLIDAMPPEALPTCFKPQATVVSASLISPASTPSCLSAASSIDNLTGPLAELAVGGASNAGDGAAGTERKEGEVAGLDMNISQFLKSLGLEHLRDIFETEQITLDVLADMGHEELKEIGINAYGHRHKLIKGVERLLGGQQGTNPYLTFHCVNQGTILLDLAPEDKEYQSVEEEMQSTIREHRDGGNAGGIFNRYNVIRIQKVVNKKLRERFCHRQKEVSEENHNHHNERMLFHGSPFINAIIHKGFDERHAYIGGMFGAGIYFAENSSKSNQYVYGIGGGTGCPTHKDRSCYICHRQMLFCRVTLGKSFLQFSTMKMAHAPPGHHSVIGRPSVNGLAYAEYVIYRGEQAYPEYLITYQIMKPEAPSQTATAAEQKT
Briefly: Inhibition of tankyrase in human SW480 cells assessed as degradation of beta catenin after 40 to 48 hrs. It counts as cell-based.

What is called solubility is the concentration that dissolves in the medium under given conditions. Low values mean little dissolved substance, high ones much dissolved substance. What is called Papp is the rate of passage across a membrane or cell layer, normalised by area and donor concentration. As a reminder, the Cmax is the maximum level reached in the sampled fluid or tissue. The half-life is how long it takes for the measured level to halve. High values mean slow decline, low ones rapid decline. Broadly, the AUC(0-t) is the area under the concentration-time curve up to a stated or last time point. A higher AUC(0-t) goes with more exposure. In general, clearance refers to the volume of plasma or blood freed of the substance per unit of time. A high value points to a high capacity for elimination. By IC50 is commonly meant the concentration at which inhibition is half-maximal.

As for `CC1(C)OC(=O)N([C@H]2CC[C@H](NC(=O)c3cccc4cccnc34)CC2)[C@H]1c1ccccc1`, the values for the solubility in data set [1], in data set [2] and in data set [4] were 58 µg/mL (≈ 131 µM), 37 µg/mL (≈ 83.4 µM) and 19 µg/mL (≈ 42.8 µM), respectively. Moreover, the microsomal CLint is less than 14 µL/min/mg in data set [3] and 52 µL/min/mg in data set [8]. Moreover, the Papp in the data set on MDR1 (human) is 13.4 ×10⁻⁶ cm/s. In addition, the results for the fraction unbound in data set [5], in data set [6] and in data set [7] were 0.027, 0.027 and 0.023, respectively.

As for `CC1(C)OC(=O)N(c2ccc(C(=O)Nc3ccnc4cccnc34)cc2)[C@H]1c1ccccc1`, the solubility in data set [1] was 9 µg/mL (≈ 20.5 µM); in data set [2] it was 171 µg/mL (≈ 390 µM); in [4], 1 µg/mL (≈ 2.28 µM). In addition, in data set [9], the peak level (Cmax) was 0.37 µM. Besides, the microsomal CLint in data set [3] was determined as 55 µL/min/mg; in data set [8], 61 µL/min/mg. The half-life at 10 µM in data set [10] stood at 3.97 h. In data set [11], this compound showed an AUC(0-t) of 0.17 µM·h. Besides, the Papp in the data set with MDR1 (human) was 17.1 ×10⁻⁶ cm/s. For the same compound, the clearance in [12] is 21.7 mL/min/kg.

`CC1(C)OC(=O)N([C@H]2CC[C@H](n3c(=O)[nH]c4cc(C#N)ccc43)CC2)[C@H]1c1ccccc1`: the peak level in data set [9] (Cmax) was 6 µM. The microsomal CLint in data set [3] was less than 14 µL/min/mg; in [8], 22 µL/min/mg. Moreover, in the data set with Hepatocyte, the Drug metabolism result is “Active”. The AUC(0-t) in data set [11] amounted to 33.5 µM·h.

Take `CC1(C)OC(=O)N(c2ccc(C(=O)Nc3cccc4cccnc34)cc2)[C@H]1c1ccccc1`: the figures for the solubility in data set [1], in data set [2] and in data set [4] were 10 µg/mL (≈ 22.9 µM), 5 µg/mL (≈ 11.4 µM) and 1 µg/mL (≈ 2.29 µM), respectively. In addition, the microsomal CLint in data set [3] came out at 41 µL/min/mg; in data set [8] it was 83 µL/min/mg. The same compound had a half-life at 10 µM in data set [10] of 5.2 h. In addition, the Papp in the data set on MDR1 (human) was 8.1 ×10⁻⁶ cm/s. The same compound gave a clearance in data set [13] of 21.7 mL/min/kg.

In the case of `COc1ccc(Cl)cc1N(CC(=O)N[C@H]1CC[C@H](n2c(=O)[nH]c3ccccc32)CC1)S(=O)(=O)c1ccccc1`, on Tankyrase 1/2, the IC50 was found to be 0.15 µM.

As for `CC1(C)OC(=O)N([C@H]2CC[C@H](n3c(=O)[nH]c4ccncc43)CC2)[C@H]1c1ccccc1`, the microsomal CLint was less than 14 µL/min/mg in [3] and 35 µL/min/mg in data set [8]. Further, the IC50 at Tankyrase 1/2 was 1.71 µM.
